Source: PubChem
An excerpt weighted towards active compounds, which were near 2.5% of everything screened.
MC4R antagonist: blocks human MC4R cAMP signaling. 360,000 tested, 0.48% active. P32245. inhibition, % at 6.5 µM. MC4R-expressing cells, MTII-stimulated cAMP, LANCE TR-FRET;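 active means inhibition above its plate's cutoff, the mean of tested wells on that plate plus 3 SD, cut at about 29% in these data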;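 further: 0% = Melanotan II alone and 100% = Melanotan II plus saturating MCL0020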
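system = U2OS cells with stable human MC4R expression | also added = Melanotan II challenge after compound preincubation | dosing = one concentration, 6.5 µM nominal | incubation = compound 30 min, challenge 1 h, detection 1 h | measured by = TR-FRET with Eu-cAMP and labeled anti-cAMP, 671 nm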
A1 inh: inhibitors of the anti-apoptotic protein A1, read as caspase activation; MEF A1-2A-BIM cells, Caspase-Glo 3/7 luminescence, 3 h; percent of clofoctol response, vehicle zero; caspase activation, % (no concentration beside the values); 330,000 tested, 0.066% active; AID 2462;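 active means over half of replicate activation scores above 10%, or exactly half above 10 with the replicate mean above 10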
MC4R ag barr: agonists of human melanocortin 4 receptor (MC4R) beta-arrestin. activation, % at 8.9 µM. U2OS MC4R beta-arrestin complementation, luminescence; percent of melanotan II response, DMSO zero. P32245. AID 540308. 360,000 tested, 0.98% active;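 active means activation above a per-plate cutoff, the mean activation of sample wells on that plate plus 3 SD, cut at about 8% in these data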
Tb MetRS inh: blocks T. brucei methionyl-tRNA synthetase activity; 360,000 tested, 0.4% active; inhibition, % at 11.9 µM; purified T. brucei MetRS, ATP depletion, Kinase-Glo luminescence; AID 624268;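 active means inhibition above a per-plate cutoff of the control wells' mean inhibition plus 3 SD, cut at about 5.5% in these data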;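 further: 0% = DMSO wells median and 100% = median of wells with control inhibitor compound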
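Dosing: 11.9 µM compound single dose, 0.9% DMSO; Assay system: purified T. brucei MetRS enzyme; Measured by: Kinase-Glo luciferase luminescence reporting remaining unconsumed ATP; Schedule: 15 min plus 2 h at 25 °C.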
NALP1 inh: inhibitors of NALP1 inflammasome in yeast. S. cerevisiae NALP1/ASC/caspase-1 growth, X-gal OD620, 72 h. inhibition, % at 10 µM. 280,000 tested, 0.61% active. AID 2071; in the data active means inhibition mostly above about 24%, no sharp cut-off; inactive means mostly below about 32%
NLRP3 yeast inh: blocks the NALP3 inflammasome reconstituted in yeast; Yeast reconstituted NLRP3/ASC/caspase-1, beta-gal luminescence, 24 h; inhibition, % at 10 µM; 330,000 tested, 0.39% active; AID 2825;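 active means inhibition of 50% or more; inactive means inhibition below 50%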;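 further: plate controls were induced DMSO wells for no effect and uninduced yeast grown without galactose for full effect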
MC4R barr conf: human MC4R beta-arrestin agonism confirmation. shares compounds with MC4R ag barr. U2OS MC4R beta-arrestin recruitment, luminescence; scaled DMSO 0%, Melanotan II 100%. activation, % at 8.9 µM. 2,400 tested, 31% active. AID 602192;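 active means mean activation across replicates above the hit cutoff set in the earlier primary screen, cut at about 8% in these data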
MOR DOR agonist: activates mu-delta opioid heterodimer, MC4R agonist counter-screen. shares compounds with MC4R ag barr. U2OS PathHunter beta-arrestin, beta-gal luminescence; percent of deltorphin B response, DMSO zero. activation, % at 9.2 µM. 2,400 tested, 5.8% active;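 active means mean activation across replicates exceeds the hit threshold derived in the earlier primary screen, cut at about 18% in these data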;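 further: 100% = deltorphin B at 0.9 µM final and 0% = DMSO alone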
Target sequence (P35372 whole entry, looked up): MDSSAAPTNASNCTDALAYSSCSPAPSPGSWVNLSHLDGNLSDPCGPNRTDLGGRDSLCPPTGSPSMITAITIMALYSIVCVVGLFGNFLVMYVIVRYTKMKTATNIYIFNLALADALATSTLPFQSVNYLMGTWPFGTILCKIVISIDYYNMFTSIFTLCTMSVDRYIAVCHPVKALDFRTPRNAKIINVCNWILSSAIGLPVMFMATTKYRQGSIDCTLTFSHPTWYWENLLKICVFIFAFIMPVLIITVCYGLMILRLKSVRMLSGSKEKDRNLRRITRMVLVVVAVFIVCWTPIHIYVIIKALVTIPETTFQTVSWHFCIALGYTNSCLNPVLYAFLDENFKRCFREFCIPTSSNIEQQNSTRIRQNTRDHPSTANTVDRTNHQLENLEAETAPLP
Target sequence (P41143 whole entry, looked up): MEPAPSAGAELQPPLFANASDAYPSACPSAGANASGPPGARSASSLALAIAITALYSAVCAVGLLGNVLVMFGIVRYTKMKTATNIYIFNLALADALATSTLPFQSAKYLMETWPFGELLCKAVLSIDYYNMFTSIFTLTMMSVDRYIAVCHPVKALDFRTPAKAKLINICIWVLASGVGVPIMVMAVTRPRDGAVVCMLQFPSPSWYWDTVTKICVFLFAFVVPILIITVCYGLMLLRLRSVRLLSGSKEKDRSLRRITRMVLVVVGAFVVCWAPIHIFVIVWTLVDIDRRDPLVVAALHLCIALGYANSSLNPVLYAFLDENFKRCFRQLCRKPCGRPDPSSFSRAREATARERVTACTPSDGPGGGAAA
Active calls of the source: *.

For CC(=O)Nc1cc(-c2ccc(N(C)C)cc2)cn2c(-c3ccc(F)cc3)cnc12 the results were MC4R antagonist -8, MC4R ag barr 123*, Tb MetRS inh -1, MC4R barr conf 70* and MOR DOR agonist 3.
For O=S(=O)(Nc1ccc(-c2ccccc2)cc1)c1ccccc1 the results were MC4R antagonist 5, MC4R ag barr 14*, Tb MetRS inh 0, MC4R barr conf 6 and MOR DOR agonist 7.
CCOc1ccc(C2CC(c3ccc(CC)cc3)Nc3nc(N)nn32)cc1 (stereo not drawn) was read as MC4R antagonist 10, A1 inh -1, MC4R ag barr 10*, Tb MetRS inh 0, NALP1 inh 14, NLRP3 yeast inh 10, MC4R barr conf 8 and MOR DOR agonist 3.
For CCN(CC(=O)Nc1c(F)cccc1F)C(=O)CCCc1cccs1 the results were MC4R antagonist -6, A1 inh -1, MC4R ag barr 0, Tb MetRS inh 0 and NLRP3 yeast inh 5.
For Cc1ccc(-c2nc3ccccc3o2)cc1NC(=S)NC(=O)c1cc2ccccc2o1 the results were MC4R antagonist 1, A1 inh 0, MC4R ag barr 17*, Tb MetRS inh 0, NALP1 inh 20, MC4R barr conf 11* and MOR DOR agonist 5.
`COC(=O)/C=C/c1cnc[nH]1` gave MC4R antagonist 3, A1 inh 1, MC4R ag barr 0, Tb MetRS inh 0, NALP1 inh -44 and NLRP3 yeast inh 15.
Screening C[C@]1(CC/C(=C/CO)CO)[C@H](C=O)CC[C@@]23COC(=O)C2=CCC[C@@H]31 returned MC4R antagonist 3, MC4R ag barr 1 and Tb MetRS inh 1.
For Cc1oc(C(C)(C)C)cc1C(=O)N1CCN(c2ncccc2C(F)(F)F)CC1 the results were MC4R antagonist 5, A1 inh 0, MC4R ag barr 1, Tb MetRS inh -1, NALP1 inh 17 and NLRP3 yeast inh 19.
For C=C1C2(C(=O)Nc3ccc(SC(F)F)cc3)CCC(C2)C1(C)C (stereo not drawn) the results were MC4R antagonist -4, A1 inh 1, MC4R ag barr 17*, Tb MetRS inh -1, NALP1 inh 21, NLRP3 yeast inh -1, MC4R barr conf 0 and MOR DOR agonist 6.
For COc1ccc(-c2nsc(SCC(=O)Nc3ccc4c(c3)OCO4)n2)cc1 the results were MC4R antagonist 12, A1 inh 0, MC4R ag barr 12*, Tb MetRS inh 0, NALP1 inh 26, NLRP3 yeast inh 24, MC4R barr conf 3 and MOR DOR agonist 6.
CCOC(=O)CNC(=O)c1cc(-c2ccccn2)nc2c(C)c(Cl)ccc12 was read as MC4R antagonist 15, A1 inh 0, MC4R ag barr 30*, Tb MetRS inh 0, NALP1 inh -18, NLRP3 yeast inh 11, MC4R barr conf -3 and MOR DOR agonist 5.
`Cc1ccc(C(=O)Nc2cccc(-c3cnc4ccccc4n3)c2)cc1` gave MC4R antagonist 2, A1 inh 0, MC4R ag barr 8, Tb MetRS inh 0, NALP1 inh 14 and NLRP3 yeast inh 6.
`COc1cccc(Nc2nnc(SCC(=O)N(CC(C)C)CC(C)C)s2)c1` gave MC4R antagonist 7, A1 inh 0, MC4R ag barr 0, Tb MetRS inh 0, NALP1 inh 0 and NLRP3 yeast inh 6.
Screening C1CCC(C(CC2CCCCN2)C2CCCCC2)CC1 (stereo not drawn) returned MC4R antagonist 14, A1 inh 1, MC4R ag barr 11*, Tb MetRS inh -1, NALP1 inh 71*, NLRP3 yeast inh 48, MC4R barr conf 12* and MOR DOR agonist 13.
Screening O=C(Nc1c(C(=O)Nc2cccc(F)c2)oc2ccccc12)c1ccc2c(c1)OCO2 returned MC4R antagonist 16, A1 inh 0, MC4R ag barr 1, Tb MetRS inh -1, NALP1 inh 18 and NLRP3 yeast inh 10.
Screening COc1ccc(/C=N/NC(=O)c2ccc(COc3ccccc3Cl)o2)c(OC)c1C returned MC4R antagonist -3, A1 inh 2, MC4R ag barr 17*, Tb MetRS inh -1, NALP1 inh 14, NLRP3 yeast inh 12, MC4R barr conf 18* and MOR DOR agonist 10.
Screening COCCn1c(=NC(=O)/C=C/c2cccs2)sc2cc(NC(C)=O)ccc21 returned MC4R antagonist 9, A1 inh -1, MC4R ag barr 10*, Tb MetRS inh -2, NALP1 inh 35, NLRP3 yeast inh 16, MC4R barr conf 1 and MOR DOR agonist 7.
`O=C(CCCn1c(SCC(=O)c2ccc(Cl)cc2)nc2ccccc2c1=O)NCc1ccco1` gave MC4R antagonist 10, A1 inh 1, MC4R ag barr 19*, Tb MetRS inh -1, NALP1 inh -12, NLRP3 yeast inh 7, MC4R barr conf 1 and MOR DOR agonist 29*.
Screening Cc1ccc(CN(C)C(=O)COC(=O)CSc2ccc([N+](=O)[O-])cc2)cc1 returned MC4R antagonist 8, A1 inh 0, MC4R ag barr 1, Tb MetRS inh 0 and NLRP3 yeast inh 20.
Screening Cc1ccc2nc(N(CCN(C)C)C(=O)/C=C/c3cccs3)sc2c1 returned MC4R antagonist -18, A1 inh -1, MC4R ag barr 16*, Tb MetRS inh -1, NALP1 inh 56*, NLRP3 yeast inh 37, MC4R barr conf 6 and MOR DOR agonist 4.
For COc1cc2nc(N3CCN(c4cc(C)ccc4C)CC3)nc(N)c2cc1OC the results were MC4R antagonist 7, A1 inh 0, MC4R ag barr 12*, Tb MetRS inh -1, NALP1 inh 37, NLRP3 yeast inh 20, MC4R barr conf 9.8* and MOR DOR agonist 21*.
Cc1ccc(NC(=O)C2CCCO2)c(Br)c1 (stereo not drawn) was read as MC4R antagonist 4, A1 inh 0, MC4R ag barr -2, Tb MetRS inh -1 and NLRP3 yeast inh 14.
For COc1cc(OC)cc(-c2c(-c3cccs3)c3cc(-c4ccc(C(N)=O)cc4)ccc3n2C)c1 the results were MC4R antagonist 14, A1 inh -2, MC4R ag barr 16*, Tb MetRS inh 0, NLRP3 yeast inh 21, MC4R barr conf 11* and MOR DOR agonist 4.
Screening CCC(CC)c1nnc(NC(=O)COc2ccc3c(c2)OCO3)s1 returned MC4R antagonist -1, A1 inh 0, MC4R ag barr -2, Tb MetRS inh 0, NALP1 inh -3 and NLRP3 yeast inh 0.
